High-throughput results deposited in PubChem BioAssay by SRMLSC.
An excerpt weighted towards active compounds, which were near 2.6% of everything screened.
RAM network inh = inhibitors of the yeast RAM network, primary screen, dse1pr::URA3 reporter, 5-FOA selection; inhibition, % at 50 µM; 190,000 compounds, 1.8% hits; S. cerevisiae dse1pr::URA3 reporter, 5-FOA growth OD615, 2 d; analog-sensitive cbk1-as2 kinase mutant strain;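 active = inhibition above a set limit, 3 SD over mean compound inhibition, cut at about 8.4% in these data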;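 also: 0% = DMSO-only wells with no growth and 100% = 10 µM 1-NA-PP1 full growth; inhibition rescues growth on 5-FOA so higher OD means more RAM inhibition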
Yeast lifespan up = compounds extending yeast replicative lifespan, primary screen, S. cerevisiae, OD615; S. cerevisiae growth with nicotinamide; deaD strain in restrictive glucose medium; inhibition of the nicotinamide effect, % at 10 µM; 130,000 compounds, 0.68% hits; AID 775, 2007;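 active = inhibition above a set limit, placed 3 SD over the median of all compounds, cut at about 26% in these data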;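 also: 0% = nicotinamide-treated wells and 100% = cells grown without nicotinamide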
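Material: Modified budding yeast, DeaD strain | Medium: Restrictive glucose medium | Probe or stimulus: 1.5 mM nicotinamide | Dosing: Single dose 10 µM compound, 0.25% DMSO | Times: 48 h at 30 °C | Technique: OD615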
BB579 growth dn = growth inhibitors of yeast BB579 in restrictive medium, primary screen, yeast lifespan-shortening project, S. cerevisiae. OD615, 48 h. inhibition, % at 10 µM. 140,000 compounds, 0.51% hits;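 active = inhibition above a set limit, 3 SD over the mean compound inhibition, cut at about 44% in these data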
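Detection: OD615 turbidity measurement; Material: Saccharomyces cerevisiae DeaD strain BB579, replicative lifespan model yeast; Timing: 48 h exposure, 30 °C; Doses: single 10 µM dose; Medium: CSMM-D restrictive synthetic medium containing dextrose (glucose); Controls: amphotericin B at 10 µg/mL as positive control.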
An asterisk follows results filed as active; / = no result given.

SMILES	RAM network inh	Yeast lifespan up	BB579 growth dn
CCOC(=O)Nc1cccc(OCC(=O)Nc2ccccc2OCC)c1	9.6*	-13.6	-69.7
COc1cccc(/C=C/C(=O)OCC(=O)NCc2ccc(Cl)cc2)c1	4.1	/	/
Cc1ccc(C(=O)O/N=C/c2c(C(F)(F)F)nn(C)c2Sc2ccc(Cl)cc2)cc1	9.6*	-1.4	-73.3
CCN(CC)C(=O)COc1ccc2oc(C)c(C(=O)OC(C)C)c2c1	0.9	-2.3	-23.3
C=CCC1c2cccc(C(=O)O)c2C(=O)N1c1cccc(C)c1 (stereo not drawn)	-1.9	-5.5	61.9*
COc1ccc(C(=O)C(OC(=O)c2ccccc2)c2ccccc2)cc1 (stereo not drawn)	10.4*	-3.2	-4.5
O=C(Cc1ccc(-n2c(=O)[nH]c3ccsc3c2=O)cc1)N1CCN(c2ccc(Cl)cc2)CC1	8.4*	2.5	-25.8
Nc1nc(N2CCN(c3ccc(F)cc3)CC2)n[nH]1	2.0	/	/
O=C(c1cccc(-c2ccc(O)cc2)c1)N1CCN(c2ccc(F)cc2)CC1	3.4	/	/
O=C(Nc1ccccc1)c1ccc(=O)n(Cc2ccc(F)c(F)c2)c1	2.9	/	/
CCC(=O)Nc1cccc(C(=O)/C=C/c2cc(Br)ccc2OC)c1	9.6*	-8.6	-29.2
COC(=O)c1c(S(C)(=O)=O)nc(-c2ccccc2)[nH]c1=O	1.2	7.0	-54.7
Cc1cccc(-c2nnc3sc(-c4ccccc4C)nn23)c1	0.2	-8.1	43.9*
O=C(Nc1nc(-c2ccccn2)cs1)C1CC(=O)N(c2ccc3c(c2)OCCO3)C1 (stereo not drawn)	1.4	5.7	-39.4
Cc1nonc1OCC(C)(COc1nonc1C)NC(=O)c1ccccc1	3.7	/	-19.4
CSCCC(NC(N)=O)C(=O)Nc1ccc2ccccc2c1 (stereo not drawn)	2.0	/	/
O=c1c2ccccc2nc(SCc2ccncc2)n1CC1CCCO1 (stereo not drawn)	2.1	/	/
CCn1c2ccccc2c2nc3cc(OC)c(OC)cc3nc21	9.3*	-27.2	-15.7
CCOC(=O)N1CCN(C(=O)CS(=O)(=O)c2cn(Cc3ccccc3C)c3ccccc23)CC1	4.8	-1.9	-44.5
Cc1oc(-c2ccccc2Cl)nc1CN1CCCCC1c1cccnc1 (stereo not drawn)	-0.5	/	/
Cc1cccc(-c2nc3sc(C)cc3c(=O)o2)c1	3.7	/	/
COC(=O)c1ccc(-c2ccco2)n1Cc1nc(-c2ccc(OC)c(OC)c2)oc1C	8.4*	-1.9	-78.2
Cc1ccc2cc(CCNC(=O)c3cccs3)c(=O)[nH]c2c1	5.9	15.3	-28.8
COc1cc(CNc2ccc(CNc3ncn[nH]3)cc2)ccc1OCC(=O)NC(C)(C)C	1.8	0.6	-25.1
CC1CC(C)CN(c2ccc(C(=O)NCc3ccc4c(c3)OCO4)cc2[N+](=O)[O-])C1 (stereo not drawn)	5.0	15.7	-12.6
SMILES	RAM network inh	Yeast lifespan up	BB579 growth dn
COc1cccc(/C=C2\N=C(SC)SC2=O)c1OC	9.6*	-2.3	-40.3
Nc1nc(N)nc(-c2ccc(Oc3ccccc3)cc2)n1	5.7	-3.8	-10.2
CC(C)(C)c1nc(SCC(=O)N2CCCC2)c2ccccc2n1	1.0	/	/
Cc1nonc1CN(C)C(=O)CC1C(=O)NCCN1Cc1cccc(C(F)(F)F)c1 (stereo not drawn)	1.7	/	/
COc1ccc(-c2noc(-c3cccc(Cl)c3)n2)cc1OC	9.1*	-1.2	-73.2
O=C1Nc2ccccc2C12OCC1(CO2)COC2(OC1)C(=O)Nc1ccccc12 (stereo not drawn)	2.5	67.5*	-46.1
CCN(CC)c1ccc(/C=N/NC(=S)NCc2ccccc2)cc1	-0.3	-11.5	11.7
O=C(Nc1nc(-c2cc3ccccc3o2)cs1)c1ccc(S(=O)(=O)N2CCCC2)cc1	3.4	5.1	-39.0
N/C(=N\c1nc2c(c(=O)[nH]1)CCC2)Nc1ccccc1	1.3	-3.7	-18.1
CCOc1ccc(CCNC(=O)CN2C(=O)NC(CCSC)C2=O)cc1OCC (stereo not drawn)	-0.2	/	/
COc1ccc(Nc2nc(NN)nc(C)c2[N+](=O)[O-])cc1	1.7	/	/
Cc1cc2ccccn2c1C(=O)c1cc([N+](=O)[O-])cc([N+](=O)[O-])c1	2.7	/	/
COc1ccc(CCNC(=O)c2ccc(N(C)S(=O)(=O)c3ccc(C)cc3)cc2)cc1	5.3	/	/
CNS(=O)(=O)c1cccc(C(=O)OCC(=O)Nc2ccc(-c3nc4ccc(C)cc4s3)cc2)c1	11.3*	/	/
O=C1CSc2ccc(C(=O)Nc3cccc(S(=O)(=O)Nc4ccc(Br)cc4)c3)cc2N1	6.7	/	/
CCCN(CC(=O)Nc1ccc(Cl)cc1Cl)C(=O)/C=C/c1cccc([N+](=O)[O-])c1	6.1	-0.2	-1.4
COC(=O)c1cn(NC(=O)c2ccccc2[N+](=O)[O-])c(=O)c2ccccc12	1.9	/	/
COc1ccc(Br)cc1/C=C/C(=O)Nc1ccc2ccccc2c1	4.2	0.0	-46.6
COc1ccc(C2Nc3ccccc3C(=O)N2NS(=O)(=O)c2ccccc2)cc1 (stereo not drawn)	1.3	/	/
FC(F)(F)c1cccc(CNc2ncccc2-c2nc3cc(Cl)ccc3o2)c1	8.5*	-1.0	-31.3
CC(C)(C)c1ccccc1NC(=O)c1c(O)c2cccc3c2n(c1=O)CC3	1.8	/	/
CN(C(=O)c1cccs1)c1ccc(OCC(=O)N2CCC(C(N)=O)CC2)cc1	1.7	/	/
CCCCOC(=O)C(C)Sc1n[nH]c(=O)[nH]c1=O (stereo not drawn)	1.0	/	/
Cc1ccc2nc3c(nc2c1)-c1ccccc1C3=O	3.4	-9.0	59.3*
O=C(COC(=O)/C=C/c1ccccc1Cl)NCCc1ccc(Cl)cc1Cl	8.6*	3.8	-26.8
SMILES	RAM network inh	Yeast lifespan up	BB579 growth dn
CCOC1(c2ccccc2)OC(=O)c2ccccc21 (stereo not drawn)	1.1	-0.8	-24.5
Cc1cccc(NC(=S)NCC(C)CSc2ccc(Cl)cc2)c1 (stereo not drawn)	8.9*	/	/
CCOC(=O)c1[nH]c2cc3c(cc2c1NC(=O)CN1CCC2(CC1)OCCO2)OCO3	-0.3	-21.2	-9.9
O=C(c1cnn2c(C(F)F)cc(C3CC3)nc12)N1CCCC1	-0.9	107.4*	-4.5
CC(C)CC(=O)NC(=S)Nc1nc(-c2ccc(Cl)cc2)cs1	5.7	13.3	-32.1
CC(C)OC(=O)c1c(F)c(F)c(N2CCOCC2)c(F)c1F	1.0	44.3*	-6.2
Cc1csc(=Nc2c(C)n(C)n(-c3ccccc3)c2=O)n1Cc1ccccc1	3.1	-6.3	-14.6
CCc1c(C)nc(SCC(=O)Nc2c(C)n(C)n(-c3ccccc3)c2=O)[nH]c1=O	0.1	-20.4	9.1
CCCc1nn(C)c(C(=O)Nc2cccc(CC)c2)c1Cl	0.3	-2.6	-31.2
CCOc1ccc(S(=O)(=O)N(CC)CC)cc1NS(=O)(=O)c1ccc(F)c(F)c1F	3.6	13.2	-11.6
CC(Sc1nc(-c2ccccc2)cc(C(F)(F)F)n1)C(=O)N1CCCCC1 (stereo not drawn)	2.9	-7.9	11.6
CCCN(CC(=O)Nc1ccc(Cl)cc1Cl)C(=O)/C=C/c1cc(OC)ccc1OC	10.7*	-2.4	-24.2
